Measured values gathered from unrelated publications.
Compare with care: the assays were run in different laboratories.
TYK2: Non-receptor tyrosine-protein kinase TYK2 (TYK2, Homo sapiens, UniProt P29597)
TYK2 JH1: Non-receptor tyrosine-protein kinase TYK2, JH1 (TYK2, Homo sapiens, UniProt P29597)
TYK2 JH2: Non-receptor tyrosine-protein kinase TYK2, JH2 (TYK2, Homo sapiens, UniProt P29597)

COc1cc(Cl)c(C(=O)N[C@@H](CN[C@H]2CC[C@@H](N)CC2)Cc2ccc(C#N)cc2)cc1-c1ccc(CN[C@H](C)c2ccc(C)cc2)o1 — remaining activity (TYK2; enzyme activity; inhibitor; 1 µM): 105%
N[C@@H]1CCN(c2nccc(-c3cnn4ncccc34)n2)C1 — remaining binding (TYK2; binding; 1 µM): 100%
Cc1sc(C(=O)NC2COC2)cc1-n1cc(NC(=O)Nc2c(F)cccc2Cl)cn1 — remaining activity (TYK2; enzyme activity; inhibitor; 10 µM): 114%
Cc1cnn2ncc(-c3ccnc(N(C)C)n3)c2c1 — remaining binding (TYK2; binding; 1 µM): 32%
COc1cc2nccc(Oc3ccc(NC(=O)c4c5n(n(-c6ccc(F)cc6)c4=O)CCCC5)cc3)c2cc1OC — inhibition (TYK2; enzyme activity; inhibitor; 0.1 µM): -28%
O=C(CSc1nc2nccnc2c(=O)n1CCc1ccccc1)Nc1nccs1 — inhibition (TYK2; enzyme activity; inhibitor; 10 µM): 5%
CC1=C(C#N)[C@@H](c2ccc3[nH]nc(C)c3c2)C(C#N)=C(c2ccc(Cl)cc2)N1 — remaining binding (TYK2 JH1; cell-free assay; competition with immobilised ligand; 1 µM): 73.1%
CN(CCCC(F)(F)F)c1nccc(-c2cnn3ncccc23)n1 — remaining binding (TYK2; binding; 1 µM): 100%
COc1cc2ncnc(Nc3ccc(Oc4ccccc4)c(C)c3C)c2cc1OC — inhibition (TYK2; enzyme activity; inhibitor; 1 µM): -2%
Cn1nc(C(=O)NCc2ccc(C(=O)O)cc2)cc1-c1ccc2[nH]ccc2c1 — remaining binding (TYK2 JH2; cell-free assay; competition with immobilised ligand; 0.1 µM): 94%
CC(C)(O)[C@H]1CC[C@H](Nc2ccc3ncc(-c4cccc(C(F)(F)F)c4)n3n2)CC1 — remaining activity (TYK2; enzyme activity; inhibitor; 1 µM): 73.7%
Cc1c(C(=O)O)cc(-c2ccc(C3CCNCC3)cc2)c2ccc(-c3ccc(C(F)(F)F)cc3)cc12 — remaining binding (TYK2 JH1; binding; competition with immobilised ligand; 1 µM): 100%
Oc1cccc(-c2nc(N3CCOCC3)c3oc4ncccc4c3n2)c1 — remaining signal (TYK2; cell-free assay; 0.5 µM): 73.6%
c1ccc(N2CCN(Cc3nc4ccccc4[nH]3)CC2)nc1 — remaining binding (TYK2 JH2; binding; competition with immobilised ligand; 1 µM): 100%
O=C1Nc2ccc(Cl)cc2C1=Cc1cc(Cl)c(O)c(Cl)c1 — remaining signal (TYK2; cell-free assay; 0.5 µM): 26.9%
O=c1nc(-c2ccccn2)sc2ccccc12 — remaining binding (TYK2 JH2; binding; competition with immobilised ligand; 1 µM): 98%
CN(c1nccc(-c2cnn3ncccc23)n1)C1CC1 — remaining signal (TYK2 JH1; cell-free assay; 1 µM): 100%
O=C1CCc2cc(Nc3cc(OC4CCOCC4)c([N+](=O)[O-])cc3Cl)ccc2N1 — remaining binding (TYK2 JH2; cell-free assay; competition with immobilised ligand; 1 µM): 94%
CCCS(=O)(=O)Nc1ccc(F)c(C(=O)c2c[nH]c3ncc(-c4ccc(Cl)cc4)cc23)c1F — inhibition (TYK2; enzyme activity; inhibitor; 1 µM): < 10%
